This is a sample that favours compounds with a hit; in the whole collection about 4.7% have one here.
MC4R antag cAMP – human MC4R antagonism in cAMP assay; actives 0.48% (n = 360,000); inhibition, % at 6.5 µM; AID 540295; MC4R-expressing cells, MTII-stimulated cAMP, LANCE TR-FRET;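 active = inhibition above its plate's cutoff, the mean of tested wells on that plate plus 3 SD, cut at about 29% in these data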
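material = U2OS cells stably expressing human melanocortin 4 receptor (MC4R) | also added = Melanotan II challenge | dosing = single nominal compound dose of 6.5 µM | detection = TR-FRET with Eu-cAMP and labeled anti-cAMP, 671 nm | replication = singlicate | timing = compound 30 min, challenge 1 h, detection 1 h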
AHR activator – activates the human aryl hydrocarbon receptor; P35869; AHR-responsive luciferase reporter cells, luminescence; activation, % at 5 µM; actives 2.5% (n = 320,000); AID 2796; in the data active = activation above about 47%
GAA850 FXN act – frataxin GAA850 promoter activation. HEK293 lucGAA850 FXN promoter luciferase reporter, 24 h; percent of 10 µM SAHA response. activation, % at 6 µM. actives 0.56% (n = 360,000). AID 540364;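 active = activation above the average of all compounds screened plus 3 SD, cutoff fixed separately per campaign, cut at about 7.5% in these data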
MC4R barr agon – agonists of human melanocortin 4 receptor (MC4R) beta-arrestin; activation, % at 8.9 µM; U2OS MC4R beta-arrestin complementation, luminescence; percent of melanotan II response, DMSO zero; P32245; actives 0.98% (n = 360,000);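 active = activation above a per-plate cutoff, the mean activation of sample wells on that plate plus 3 SD, cut at about 8% in these data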
HTR2A ag – activates the mouse 5-HT2A serotonin receptor. activation, % at 7.6 µM. actives 0.66% (n = 360,000). CHO-K1 mHTR2A beta-arrestin complementation, luminescence; percent of 30 µM serotonin response;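 active = activation above a run cutoff, the mean activation of all tested compounds plus 3 SD, cut at about 14% in these data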
OPRM1 ag – counter-screen for mouse HTR2A agonists: human mu opioid receptor agonists | shares compounds with HTR2A ag | U2OS OPRM1 beta-arrestin PathHunter, luminescence; DMSO 0%, DAMGO 9.3 µM 100% | activation, % at 9.3 µM | actives 5.3% (n = 2,300) | AID 624380;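 active = mean activation above the mean of DMSO-only wells plus 3 SD, cut at about 0.5% in these data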
Target sequence (P35372 whole entry, looked up): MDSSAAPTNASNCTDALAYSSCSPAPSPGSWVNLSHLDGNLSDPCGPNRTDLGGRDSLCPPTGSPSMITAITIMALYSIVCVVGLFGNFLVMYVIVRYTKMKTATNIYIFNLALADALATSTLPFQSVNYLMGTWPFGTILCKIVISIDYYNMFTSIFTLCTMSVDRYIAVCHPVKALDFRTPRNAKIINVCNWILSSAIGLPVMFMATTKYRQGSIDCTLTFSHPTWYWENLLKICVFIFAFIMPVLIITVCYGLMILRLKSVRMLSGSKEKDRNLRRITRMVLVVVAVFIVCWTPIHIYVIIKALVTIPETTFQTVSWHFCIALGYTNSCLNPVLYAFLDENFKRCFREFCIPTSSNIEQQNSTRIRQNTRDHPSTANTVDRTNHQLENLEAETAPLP
m5-HT2A ag conf – mouse HTR2A agonism confirmed; CHO-K1 PathHunter beta-arrestin recruitment, luminescence; DMSO 0%, 30 µM serotonin 100%; activation, % at 7.6 µM; actives 19% (n = 2,300); shares compounds with HTR2A ag;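 active = mean activation across triplicates above the hit threshold derived in the original primary screen, cut at about 15% in these data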
Each line names hits and unclear results; the compound was inactive in the other large screens (follow-up assays come after a bar, where shown).

CCOC(=O)C1(CC2CC2)CCN(Cc2cc(Cl)c(O)c(OC)c2)CC1	HTR2A ag 20 | OPRM1 ag inactive | m5-HT2A ag conf inactive
CCn1c(SCC(=O)N(C)CC(=O)Nc2ccc(OC)cc2)nnc1-c1ccco1	none
CN(C)S(=O)(=O)NC(=O)C1=C(N2CCCC2)COC1=O	HTR2A ag 23 | OPRM1 ag inactive | m5-HT2A ag conf inactive
Cn1c(=N)n(CC(=O)O)c2ccccc21	none
O=C(O)c1c(C(=O)O)c(-c2ccc(Cl)c(Cl)c2)n2c1CSC2	none
O=C(Nc1ccc(F)c(Cl)c1)c1cc(C2CCCCN2C(=O)c2ccc3c(c2)CCO3)on1 (stereo not drawn)	none (no result: AHR activator)
COc1ccc(OCC(=O)N/N=C2\CCCCc3ccccc32)cc1	none
O=c1c(CN2CCN(c3ccccn3)CC2)coc2ccccc12	none
Cn1c(CNC(=O)c2ccco2)nnc1SCC(=O)N1CCN(c2ccccc2F)CC1	none
CN(CC(=O)Nc1ccc(F)cc1)C(=O)CN1C(=O)NC2(CCCC2)C1=O	HTR2A ag 19.9 (no result: AHR activator) | OPRM1 ag inactive | m5-HT2A ag conf inactive
c1ccc(Oc2ncnc3ccccc23)cc1	HTR2A ag 15.7 (no result: AHR activator) | OPRM1 ag inactive | m5-HT2A ag conf inactive
Cc1cn([C@H]2C[C@H](O)[C@@H](CNCc3ccc(-c4cc(Cl)ccc4C(F)(F)F)o3)O2)c(=O)[nH]c1=O	none (no result: AHR activator)
COc1ccc(N2CCN(C(=O)c3ccc(CNS(=O)(=O)c4cc(C)ccc4C)cc3)CC2)cc1	HTR2A ag 25.4 (no result: AHR activator) | OPRM1 ag inactive | m5-HT2A ag conf inactive
O=C(NCc1ccccc1)C(C1CC1)n1c(=O)c(-c2cc3ccccc3[nH]2)nc2ccccc21 (stereo not drawn)	HTR2A ag 15 (no result: MC4R antag cAMP, AHR activator, GAA850 FXN act, MC4R barr agon) | OPRM1 ag inactive | m5-HT2A ag conf inactive
COC(=O)c1ccsc1NC(=O)CN1CCN(Cc2ccc3c(c2)OCO3)CC1	none
COc1ccccc1CNC(=O)COC(=O)c1n[nH]c2ccccc12	none
CC(C)(C)N=C1SCC(C)(/C=N/O)S1 (stereo not drawn)	HTR2A ag 16.5 | OPRM1 ag inactive | m5-HT2A ag conf inactive
Cc1ccc(N(C)S(=O)(=O)c2cccc(C(=O)Oc3ccc4c(C)cc(=O)oc4c3)c2)cc1	HTR2A ag 19 | OPRM1 ag inactive | m5-HT2A ag conf inactive
CS(=O)(=O)N1CCCCC1c1cc(C(=O)Nc2ccccc2Cl)no1 (stereo not drawn)	none (no result: AHR activator)
c1cnc(N2CCN(Cc3ccc4c(c3)OCO4)CC2)nc1	HTR2A ag 41.7 | OPRM1 ag inactive | m5-HT2A ag conf 169.0
Cc1cc(NC(=O)CSc2c3c(nc4ccccc24)CCC3)no1	HTR2A ag 15.2 | OPRM1 ag inactive | m5-HT2A ag conf inactive
O=C(CSc1n[nH]c(-c2ccco2)n1)Nc1sc2c(c1C(=O)Nc1ccccc1)CCCC2	AHR activator 48, HTR2A ag 16 | OPRM1 ag inactive | m5-HT2A ag conf 18
CC(=O)Nc1ccccc1OCC(=O)N(Cc1ccccc1)C(C)C	none
NS(=O)(=O)c1ccc(NC(=O)COC(=O)CC2Sc3ccccc3NC2=O)cc1 (stereo not drawn)	none
C=C(C)c1cccc(C(C)(C)NC(=O)N2CCCCC2CC)c1 (stereo not drawn)	HTR2A ag 52.9 | OPRM1 ag inactive | m5-HT2A ag conf 17.5
CC(NC(=O)CCC(=O)c1ccccc1)c1ccc(F)cc1 (stereo not drawn)	none
COc1cccc(C(=O)NCCS(=O)(=O)N2CCC(C)CC2)c1	HTR2A ag 14.4 | OPRM1 ag inactive | m5-HT2A ag conf inactive
COc1ccc(CN(C)CC(=O)Nc2cccc(S(=O)(=O)N3CCCC3)c2)cc1F	none
Cc1[nH]c(=O)[nH]c(=O)c1S(=O)(=O)N1CCCC(C(=O)N2CCC(Cc3ccccc3)CC2)C1 (stereo not drawn)	HTR2A ag 19 | OPRM1 ag inactive | m5-HT2A ag conf inactive

High-throughput results deposited in PubChem BioAssay by The Scripps Research Institute Molecular Screening Center.
